System: U2OS
Assay: Multiplex assay against U2OS
Type: toxicity, cell-based
Conditions: human
Procedure, shortened: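 Cells stained live at seeding with Hoechst33342, BioTracker Green Microtubule Cytoskeleton Dye, MitoTracker Red and Annexin V Alexa Fluor 680 were imaged on a CQ1 microscope at 37°C and 5% CO2 after compound addition. Their classification by CellPathfinder machine-learning gating ran from Hoechst high-intensity objects versus normal cells, to healthy, pyknosed or fragmented nuclei among normal cells, to mitotic or apoptotic among pyknosed cells. Tubulin, mitochondrial-mass and membrane-permeability phenotypes are per cents of healthy-nucleus cells.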

[1] = 12 h, 1 µM, compound concentration 1 uM, replicate 1
[2] = 12 h, 1 µM, compound concentration 1 uM, replicate 2
[3] = 12 h, 10 µM, compound concentration 10 uM, replicate 1
[4] = 12 h, 10 µM, compound concentration 10 uM, replicate 2
[5] = 24 h, 1 µM, compound concentration 1 uM, replicate 1
[6] = 24 h, 1 µM, compound concentration 1 uM, replicate 2
[7] = 24 h, 10 µM, compound concentration 10 uM, replicate 1
[8] = 24 h, 10 µM, compound concentration 10 uM, replicate 2
[9] = 48 h, 1 µM, compound concentration 1 uM, replicate 1
[10] = 48 h, 1 µM, compound concentration 1 uM, replicate 2
[11] = 48 h, 10 µM, compound concentration 10 uM, replicate 1
[12] = 48 h, 10 µM, compound concentration 10 uM, replicate 2

Cc1sc2c(c1C)C(c1ccc(Cl)cc1)=N[C@@H](CC(=O)NCCCCCCCCNC(=O)COc1cccc3c1C(=O)N(C1CCC(=O)NC1=O)C3=O)c1nnc(C)n1-2 (stereo partly specified)
Population Apoptotic (%) [1]: 93% | Population Fragmented Nuclei (%) [1]: 43% | Population Healthy Nuclei (%) [1]: 49% | Population Hoechst High Intensity Objects (%) [1]: 11% | Population Membrane Permeable-Phenotype (%) [1]: 9% | Population Mitochondria Different-Phenotype (%) [1]: 4% | Population Mitotic Cells (%) [1]: 6% | Population Normal (%) [1]: 88% | Population Pyknosed Nuclei (%) [1]: 6% | Population Tubulin-Different-Phenotype (%) [1]: 5% | Total Cell Count [1]: 269 | Population Apoptotic (%) [2]: 87% | Population Fragmented Nuclei (%) [2]: 13% | Population Healthy Nuclei (%) [2]: 80% | Population Hoechst High Intensity Objects (%) [2]: 0% | Population Membrane Permeable-Phenotype (%) [2]: 5% | Population Mitochondria Different-Phenotype (%) [2]: 1% | Population Mitotic Cells (%) [2]: 12% | Population Normal (%) [2]: 99% | Population Pyknosed Nuclei (%) [2]: 5% | Population Tubulin-Different-Phenotype (%) [2]: 3% | Total Cell Count [2]: 136 | Population Apoptotic (%) [3]: 86% | Population Fragmented Nuclei (%) [3]: 31% | Population Healthy Nuclei (%) [3]: 55% | Population Hoechst High Intensity Objects (%) [3]: 5% | Population Membrane Permeable-Phenotype (%) [3]: 2% | Population Mitochondria Different-Phenotype (%) [3]: 4% | Population Mitotic Cells (%) [3]: 13% | Population Normal (%) [3]: 94% | Population Pyknosed Nuclei (%) [3]: 13% | Population Tubulin-Different-Phenotype (%) [3]: 0% | Total Cell Count [3]: 233 | Population Apoptotic (%) [4]: 100% | Population Fragmented Nuclei (%) [4]: 19% | Population Healthy Nuclei (%) [4]: 75% | Population Hoechst High Intensity Objects (%) [4]: 0% | Population Membrane Permeable-Phenotype (%) [4]: 17% | Population Mitochondria Different-Phenotype (%) [4]: 12% | Population Mitotic Cells (%) [4]: 0% | Population Normal (%) [4]: 99% | Population Pyknosed Nuclei (%) [4]: 4% | Population Tubulin-Different-Phenotype (%) [4]: 12% | Total Cell Count [4]: 117 | Population Apoptotic (%) [5]: 100% | Population Fragmented Nuclei (%) [5]: 42% | Population Healthy Nuclei (%) [5]: 51% | Population Hoechst High Intensity Objects (%) [5]: 11% | Population Membrane Permeable-Phenotype (%) [5]: 8% | Population Mitochondria Different-Phenotype (%) [5]: 3% | Population Mitotic Cells (%) [5]: 0% | Population Normal (%) [5]: 88% | Population Pyknosed Nuclei (%) [5]: 6% | Population Tubulin-Different-Phenotype (%) [5]: 5% | Total Cell Count [5]: 297 | Population Apoptotic (%) [6]: 92% | Population Fragmented Nuclei (%) [6]: 12% | Population Healthy Nuclei (%) [6]: 80% | Population Hoechst High Intensity Objects (%) [6]: 2% | Population Membrane Permeable-Phenotype (%) [6]: 5% | Population Mitochondria Different-Phenotype (%) [6]: 2% | Population Mitotic Cells (%) [6]: 7% | Population Normal (%) [6]: 97% | Population Pyknosed Nuclei (%) [6]: 7% | Population Tubulin-Different-Phenotype (%) [6]: 4% | Total Cell Count [6]: 174 | Population Apoptotic (%) [7]: 100% | Population Fragmented Nuclei (%) [7]: 34% | Population Healthy Nuclei (%) [7]: 53% | Population Hoechst High Intensity Objects (%) [7]: 8% | Population Membrane Permeable-Phenotype (%) [7]: 4% | Population Mitochondria Different-Phenotype (%) [7]: 5% | Population Mitotic Cells (%) [7]: 0% | Population Normal (%) [7]: 91% | Population Pyknosed Nuclei (%) [7]: 12% | Population Tubulin-Different-Phenotype (%) [7]: 2% | Total Cell Count [7]: 245 | Population Fragmented Nuclei (%) [8]: 27% | Population Healthy Nuclei (%) [8]: 65% | Population Hoechst High Intensity Objects (%) [8]: 0% | Population Membrane Permeable-Phenotype (%) [8]: 21% | Population Mitochondria Different-Phenotype (%) [8]: 9% | Population Normal (%) [8]: 99% | Population Pyknosed Nuclei (%) [8]: 7% | Population Tubulin-Different-Phenotype (%) [8]: 14% | Total Cell Count [8]: 130 | Population Apoptotic (%) [9]: 91% | Population Fragmented Nuclei (%) [9]: 35% | Population Healthy Nuclei (%) [9]: 53% | Population Hoechst High Intensity Objects (%) [9]: 10% | Population Membrane Permeable-Phenotype (%) [9]: 6% | Population Mitochondria Different-Phenotype (%) [9]: 1% | Population Mitotic Cells (%) [9]: 8% | Population Normal (%) [9]: 89% | Population Pyknosed Nuclei (%) [9]: 10% | Population Tubulin-Different-Phenotype (%) [9]: 2% | Total Cell Count [9]: 353 | Population Apoptotic (%) [10]: 90% | Population Fragmented Nuclei (%) [10]: 12% | Population Healthy Nuclei (%) [10]: 79% | Population Hoechst High Intensity Objects (%) [10]: 1% | Population Membrane Permeable-Phenotype (%) [10]: 4% | Population Mitotic Cells (%) [10]: 9% | Population Normal (%) [10]: 98% | Population Pyknosed Nuclei (%) [10]: 7% | Population Tubulin-Different-Phenotype (%) [10]: 1% | Total Cell Count [10]: 270 | Population Apoptotic (%) [11]: 100% | Population Fragmented Nuclei (%) [11]: 36% | Population Healthy Nuclei (%) [11]: 51% | Population Hoechst High Intensity Objects (%) [11]: 7% | Population Membrane Permeable-Phenotype (%) [11]: 9% | Population Mitochondria Different-Phenotype (%) [11]: 4% | Population Mitotic Cells (%) [11]: 0% | Population Normal (%) [11]: 92% | Population Pyknosed Nuclei (%) [11]: 12% | Population Tubulin-Different-Phenotype (%) [11]: 4% | Total Cell Count [11]: 289 | Population Fragmented Nuclei (%) [12]: 25% | Population Healthy Nuclei (%) [12]: 70% | Population Hoechst High Intensity Objects (%) [12]: 2% | Population Membrane Permeable-Phenotype (%) [12]: 10% | Population Normal (%) [12]: 97% | Population Pyknosed Nuclei (%) [12]: 4% | Population Tubulin-Different-Phenotype (%) [12]: 7% | Total Cell Count [12]: 179
